Results as given in ChEMBL document CHEMBL1128415 (J Med Chem, 1995).
Where “and” joins values, the source holds several entries; their conditions need not be identical. Equal values may be shown once.

Assays:
[1] = biological target: T1, Angiotensin II receptor (AT-1) type-1 (Rattus norvegicus) (UniProt P29089+P25095); test: Inhibition of pressor response induced by infusion of AII in rats when dose is administered intravenously; type: functional
How it was run: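 Normotensive Sprague-Dawley pithed rats (n = 4), BP recorded by carotid catheter. AII 0.75 μg/kg injected via jugular vein; three control responses taken. Each later AII challenge followed, by 5 min, an iv injection of antagonist at increasing doses, in water or water with 2 equiv NaOH.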

[2] = biological target: T1, Angiotensin II receptor (AT-1) type-1 (Rattus norvegicus); test: Inhibition of pressor response induced by infusion of angiotensin II in rats, administered perorally; type: functional
How it was run: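 Sprague-Dawley rats (n = 18-28) dosed by gastric tube in groups; vehicle water or water with 2 equiv NaOH; controls given water. At 50 min rats anaesthetised, pithed, ventilated, with carotid and jugular catheters. At 1 h post-dose AII 0.75 μg/kg iv given.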

[3] = biological target: T2, Angiotensin II receptor (AT-1) type-1 (Rattus norvegicus, UniProt P29089+P25095); test: Specific binding inhibition of [125I]AII to Angiotensin II receptor, type 1 in rat liver membrane; type: cell membranes
T2 sequence (P29089 whole entry): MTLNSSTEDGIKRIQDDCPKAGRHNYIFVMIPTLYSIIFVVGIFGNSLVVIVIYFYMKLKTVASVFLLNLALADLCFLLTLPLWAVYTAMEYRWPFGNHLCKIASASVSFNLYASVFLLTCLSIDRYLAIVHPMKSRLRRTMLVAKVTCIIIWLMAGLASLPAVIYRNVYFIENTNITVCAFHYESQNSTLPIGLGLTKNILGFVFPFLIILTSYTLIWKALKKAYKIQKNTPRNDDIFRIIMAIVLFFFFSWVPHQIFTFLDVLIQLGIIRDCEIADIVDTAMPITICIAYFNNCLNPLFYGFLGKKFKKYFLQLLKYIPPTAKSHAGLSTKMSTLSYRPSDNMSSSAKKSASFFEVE
T2 sequence (P25095 whole entry): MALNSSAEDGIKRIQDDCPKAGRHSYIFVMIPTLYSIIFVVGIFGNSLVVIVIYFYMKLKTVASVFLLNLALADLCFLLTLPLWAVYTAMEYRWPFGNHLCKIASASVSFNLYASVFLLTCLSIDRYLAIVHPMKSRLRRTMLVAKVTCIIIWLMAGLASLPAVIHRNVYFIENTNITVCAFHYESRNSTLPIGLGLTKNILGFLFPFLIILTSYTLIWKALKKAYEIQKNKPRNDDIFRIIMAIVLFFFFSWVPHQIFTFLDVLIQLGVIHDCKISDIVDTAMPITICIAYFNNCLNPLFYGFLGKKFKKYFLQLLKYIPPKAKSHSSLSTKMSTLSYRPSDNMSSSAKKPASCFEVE

Rattus norvegicus = test: Effective dose to inhibit AII-induced pressor response in pithed rats, was determined in vivo after intraduodenal administration; details: read-out: ID50 (the source's name)

SMILES	ID50 [1]	ID50 [2]	IC50 [3] [nM]	ED50 (Rattus norvegicus) [mg/kg]
CCCCc1nc(SC)c(C(=O)OCC)n1Cc1ccc(-c2ccccc2S(=O)(=O)N(C)C(=O)NCCC)cc1	–	–	78	–
CCCCc1nc(SC)c(C(=O)O)n1Cc1ccc(-c2ccccc2S(=O)(=O)NC(=O)OC)cc1	0.1 mg/kg	1.54 mg/kg	0.9	–
CCCCc1nc(SCCCCOC(C)=O)c(C(=O)O)n1Cc1ccc(-c2ccccc2S(=O)(=O)NC(=O)NCCC)cc1	0.6 mg/kg	> 10 mg/kg	0.3	–
CCCCc1nc(SCC(F)(F)F)c(C(=O)O)n1Cc1ccc(-c2ccccc2S(=O)(=O)NC(=O)NCCC)cc1	0.8 mg/kg	2.28 mg/kg	0.6	–
CCCCc1nc(SC)c(C(=O)O)n1Cc1ccc(-c2ccccc2S(=O)(=O)NS(=O)(=O)C(F)(F)F)cc1	1.45 mg/kg	–	0.8	–
CCCCc1nc(Sc2cccs2)c(C(=O)O)n1Cc1ccc(-c2ccccc2S(=O)(=O)NC(=O)NCCC)cc1	2.01 mg/kg	–	0.2	–
CCCCc1nc(SC)c(C(=O)O)n1Cc1ccc(-c2ccccc2S(=O)(=O)NC(=O)OCC(C)C)cc1	0.15 mg/kg	0.43 mg/kg	0.2	–
CCCCc1nc(SCC(F)(F)C(F)(F)CO)c(C(=O)O)n1Cc1ccc(-c2ccccc2S(=O)(=O)NC(=O)NCCC)cc1	0.83 mg/kg	5.3 mg/kg	0.3	–
CCCCc1nc(SC)c(C(=O)O)n1Cc1ccc(-c2ccccc2S(N)(=O)=O)cc1	5.6 mg/kg	> 30 mg/kg	36	–
CCCCc1nc(Sc2ccccc2)c(C(=O)O)n1Cc1ccc(-c2ccccc2S(=O)(=O)NC(=O)NCCC)cc1	0.67 mg/kg	> 10 mg/kg	0.3	–
CCCCc1nc(SC)c(C(=O)O)n1Cc1ccc(-c2ccccc2S(=O)(=O)NC(=O)OCC=C(C)C)cc1	–	–	1.8	–
CCCCc1nc(SC)c(C(=O)O)n1Cc1ccc(-c2ccccc2S(=O)(=O)/N=C(/S)NCCC)cc1	1.15 mg/kg	–	2.1	–
CCCCc1nc(SCCCCO)c(C(=O)O)n1Cc1ccc(-c2ccccc2S(=O)(=O)NC(=O)NCCC)cc1	0.12 mg/kg	9.81 mg/kg	0.4	–
CCCCc1nc(SC)c(C(=O)OCc2ccccc2)n1Cc1ccc(-c2ccccc2S(=O)(=O)NC(=O)NCCC)cc1	0.2 mg/kg	1.73 mg/kg	0.1	–
CCCCc1nc(S(C)(=O)=O)c(C(=O)O)n1Cc1ccc(-c2ccccc2S(=O)(=O)NC(=O)NCCC)cc1	0.06 mg/kg	> 10 mg/kg	3.2	–
CCCCc1nc(SC)c(C(=O)O)n1Cc1ccc(-c2ccccc2C(=O)NC(=O)NCCC)cc1	–	–	114	–
CCCCc1nc(SC)c(C(=O)NS(=O)(=O)c2ccccc2)n1Cc1ccc(-c2ccccc2S(=O)(=O)NC(=O)NCCC)cc1	1.15 mg/kg	–	0.8	–
CCCNC(=O)NS(=O)(=O)c1ccccc1-c1ccc(Cn2c(C)nc(SC)c2C(=O)O)cc1	–	–	15	–
CCCCOC(=O)NS(=O)(=O)c1ccccc1-c1ccc(Cn2c(CCCC)nc(SC)c2C(=O)O)cc1	0.1 mg/kg	0.6 mg/kg	0.1	–
CCCCc1nc(SC)c(C(=O)O)n1Cc1ccc(-c2ccccc2S(=O)(=O)NC(=O)CCC)cc1	0.06 mg/kg	0.95 mg/kg	0.2	–
CCCNC(=O)NS(=O)(=O)c1ccccc1-c1ccc(Cn2c(C3CC3)nc(SC)c2C(=O)O)cc1	–	–	7.7	–
CCCCc1nc(SC)c(C(=O)O)n1Cc1ccc(-c2ccccc2S(=O)(=O)NC(C)=O)cc1	0.13 mg/kg	2.02 mg/kg	1	–
CCCCc1nc(SC)c(C(=O)O)n1Cc1ccc(-c2ccccc2S(=O)(=O)NC(=O)NCc2cccnc2)cc1	–	–	0.9	–
C=CCNC(=O)NS(=O)(=O)c1ccccc1-c1ccc(Cn2c(CCCC)nc(SC)c2C(=O)O)cc1	0.11 mg/kg	0.57 mg/kg	1.1	–
CCCCc1nc(SC)c(C(=O)O)n1Cc1ccc(-c2ccccc2S(=O)(=O)NC(=O)Cc2ccccc2)cc1	0.44 mg/kg	1.75 mg/kg	0.08	–
CCCCc1nc(SC)c(C(=O)O)n1Cc1ccc(-c2ccccc2S(=O)(=O)NC(=O)N(CC)CC)cc1	–	–	4.7	–
CCCCc1nc(SC)c(C(=O)O)n1Cc1ccc(-c2ccccc2S(=O)(=O)NC(=O)OCC)cc1	0.07 mg/kg	0.38 mg/kg	0.9	–
CCCCc1nc(SC)c(C(=O)O)n1Cc1ccc(-c2ccccc2S(=O)(=O)NC(=O)c2ccccc2)cc1	0.4 mg/kg	–	0.09	–
CCCCc1nc(SC)c(C(=O)O)n1Cc1ccc(-c2ccccc2S(=O)(=O)NS(=O)(=O)CC)cc1	–	–	1.1	> 1
CCCCc1nc(SC)c(C(=O)O)n1Cc1ccc(-c2ccccc2S(=O)(=O)NC(=O)NC)cc1	0.27 mg/kg	4.94 mg/kg	–	–

More lines, main results first:

ID50 [1]	ID50 [2]	IC50 [3] [nM]	SMILES	ED50 (Rattus norvegicus) [mg/kg]
0.16 mg/kg	3.1 mg/kg	1	CCCCc1nc(Cl)c(C(=O)O)n1Cc1ccc(-c2ccccc2S(=O)(=O)NC(=O)NCCC)cc1	–
0.06 mg/kg	3.55 mg/kg	1.5	CCCCc1nc(SC)c(C(=O)NCC(=O)O)n1Cc1ccc(-c2ccccc2S(=O)(=O)NC(=O)NCCC)cc1	–
0.06 mg/kg	2.83 mg/kg	1	CCCCc1nc(SC)c(C(N)=O)n1Cc1ccc(-c2ccccc2S(=O)(=O)NC(=O)NCCC)cc1	–
0.17 mg/kg	1.12 mg/kg	–	CCCCc1nc(SC)c(C(=O)O)n1Cc1ccc(-c2ccccc2S(=O)(=O)NC(=O)NCC)cc1	–
–	–	0.2	CCCNC(=O)NS(=O)(=O)c1ccccc1-c1ccc(Cn2c(CCC)nc(SC)c2C(=O)O)cc1	–
0.02 mg/kg	4.86 mg/kg	2.1	CCCCc1nc(SC)c(C(=O)NC)n1Cc1ccc(-c2ccccc2S(=O)(=O)NC(=O)NCCC)cc1	–
0.11 mg/kg	5.74 mg/kg	0.2	CCCCc1nc(SCCCO)c(C(=O)O)n1Cc1ccc(-c2ccccc2S(=O)(=O)NC(=O)NCCC)cc1	–
0.08 mg/kg	1.13 mg/kg	0.4	CCCCc1nc(SC)c(C(=O)OCC)n1Cc1ccc(-c2ccccc2S(=O)(=O)NC(=O)NCCC)cc1	–
0.11 mg/kg	1.28 mg/kg	0.8	CCCCc1nc(SC(F)(F)F)c(C(=O)O)n1Cc1ccc(-c2ccccc2S(=O)(=O)NC(=O)NCCC)cc1	–
0.14 mg/kg	> 10 mg/kg	3.1	CCCCc1nc([S+](C)[O-])c(C(=O)O)n1Cc1ccc(-c2ccccc2S(=O)(=O)NC(=O)NCCC)cc1 (stereo not given)	–
0.21 mg/kg	> 10 mg/kg	4.5	CCCCc1nc(SC)c(CO)n1Cc1ccc(-c2ccccc2S(=O)(=O)NC(=O)NCCC)cc1	–
–	2.75 mg/kg	0.2	CCCCc1nc(SCSC)c(C(=O)O)n1Cc1ccc(-c2ccccc2S(=O)(=O)NC(=O)NCCC)cc1	–
–	–	103	CCCCc1nc(C(=O)O)c(SC)n1Cc1ccc(-c2ccccc2S(=O)(=O)NC(=O)NCCC)cc1	–
0.7 mg/kg	> 10 mg/kg	2.6	CCCCc1nc(SC)cn1Cc1ccc(-c2ccccc2S(=O)(=O)NC(=O)NCCC)cc1	–
0.11 mg/kg and 0.13 mg/kg	0.7 mg/kg and 0.4 mg/kg	0.3	CCCCc1nc(SC)c(C(=O)O)n1Cc1ccc(-c2ccccc2S(=O)(=O)NC(=O)NCCC)cc1	–
–	–	1.3	CCCNC(=O)NS(=O)(=O)c1ccccc1-c1ccc(Cn2c(CC)nc(SC)c2C(=O)O)cc1	–
0.05 mg/kg	2.4 mg/kg	0.8	CCCCc1nc(SC)c(C(=O)NCC(=O)OC)n1Cc1ccc(-c2ccccc2S(=O)(=O)NC(=O)NCCC)cc1	–
0.1 mg/kg	–	0.6	CCCCc1nc(SC)c(C(=O)OC(C)(C)C)n1Cc1ccc(-c2ccccc2S(=O)(=O)NC(=O)NCCC)cc1	–
0.37 mg/kg	2.11 mg/kg	0.3	CCCCc1nc(SC)c(C(=O)NC(C(=O)O)C(C)CC)n1Cc1ccc(-c2ccccc2S(=O)(=O)NC(=O)NCCC)cc1 (stereo not given)	–
0.09 mg/kg	0.21 mg/kg	–	CCCCNC(=O)NS(=O)(=O)c1ccccc1-c1ccc(Cn2c(CCCC)nc(SC)c2C(=O)O)cc1	–
0.07 mg/kg	0.73 mg/kg	0.5	CCCCc1nc(SC(F)F)c(C(=O)O)n1Cc1ccc(-c2ccccc2S(=O)(=O)NC(=O)NCCC)cc1	–
0.09 mg/kg	3.01 mg/kg	1.7	CCCCc1nc(SC)c(C(=O)NC(C)=O)n1Cc1ccc(-c2ccccc2S(=O)(=O)NC(=O)NCCC)cc1	–
